Source: ChEMBL document CHEMBL2311531, “Synthesis and antioxidant activities of 2-oxo-quinoline-3-carbaldehyde Schiff-base derivatives” (Bioorg Med Chem Lett, 2013)

Legend:
Type in all cases: functional
[1] = Antioxidant activity assessed as DPPH scavenging activity after 30 mins by spectrophotometry
How it was run: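 Sample in DMF at several concentrations added to 0.004% (w/v) DPPH in ethanol, incubated at 37 °C, A517 read after 30 min. Scavenging % = (Acontrol − Atest)/Acontrol × 100, control lacking scavenger. Triplicate; IC50 as concentration scavenging 50% of radicals.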

[2] = Antioxidant activity assessed as superoxide anion radical scavenging activity after 5 mins by spectrophotometry
How it was run: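 Pyrogallol autoxidation at room temperature: sample in DMF at various concentrations added to 0.05 M Tris-HCl with 30 mM 1,2,3-trihydroxybenzene (stock), 5 min reaction, stopped with 8.0 M HCl (stock), A320 read against blank. Scavenging % from absorbance with vs without sample; triplicate; IC50 as concentration scavenging 50% of radicals.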

[3] = Antioxidant activity assessed as ABTS radical scavenging activity after 3 mins by spectrophotometry
How it was run: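 ABTS radical cation from 2 mM ABTS stock in PBS pH 7.4 reacted with 70 mM K2S2O8, standing in dark at room temperature 15-16 h; diluted with PBS to A734 0.700 ± 0.030. Sample solutions at several concentrations mixed with radical solution, absorbance read after 3 min at ambient temperature; PBS blank. Triplicate; IC50 as concentration scavenging 50% of radicals.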

[4] = Antioxidant activity assessed as hydroxyl radical scavenging activity after 1 hr by spectrophotometry
How it was run: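 Salicylate method: 20 mM sodium salicylate, 1.5 mM FeSO4, sample at various concentrations and 6 mM H2O2 (stock levels) mixed, held 1 h in 37 °C water bath, A510 read against blank. Scavenging % from absorbance with vs without sample; triplicate; IC50 as concentration scavenging 50% of radicals.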

IC50 [1]	IC50 ([2]; read-out: IC50)	IC50 [3]	IC50 ([4]; read-out: IC50)	IC50 ([1]; read-out: IC50)	IC50 [4]	IC50 [2]	Compound
Not Active	467 µM	1210 µM	3310 µM	–	–	–	O=c1[nH]c2ccccc2cc1/C=N/CCO
–	197 µM	485 µM	5090 µM	2850 µM	–	–	O=C(Cc1ccncc1)N/N=C/c1cc2ccccc2[nH]c1=O
Not Active	409 µM	222 µM	–	–	Not Active	–	Cc1ccc2[nH]c(=O)c(/C=N/c3ccc(C(=O)O)cc3)cc2c1
Not Active	258 µM	1200 µM	–	–	Not Active	–	Cc1ccc2[nH]c(=O)c(/C=N/c3ccc(S(N)(=O)=O)cc3)cc2c1
–	237 µM	11.7 µM	1660 µM	22.8 µM	–	–	O=c1[nH]c2ccccc2cc1/C=N/c1ccccc1O
–	256 µM	8.91 µM	8730 µM	1290 µM	–	–	NS(=O)(=O)CC(=O)N/N=C/c1cc2ccccc2[nH]c1=O
–	169 µM	1610 µM	266 µM	266 µM	–	–	NS(=O)(=O)c1ccc(/N=C/c2cc3ccccc3[nH]c2=O)cc1
–	235 µM	5.24 µM	–	88.5 µM	Not Active	–	Cc1ccc2[nH]c(=O)c(/C=N/c3ccc(O)cc3)cc2c1
–	1480 µM	1190 µM	4180 µM	498 µM	–	–	Cc1ccc2[nH]c(=O)c(/C=N/CCO)cc2c1
–	389 µM	38.9 µM	1980 µM	160 µM	–	–	Cc1ccc2[nH]c(=O)c(/C=N/O)cc2c1
–	306 µM	7.15 µM	–	92.1 µM	Not Active	–	O=c1[nH]c2ccccc2cc1/C=N/c1ccc(O)cc1
–	–	11.4 µM	245 µM	170 µM	–	Not Active	O=c1[nH]c2ccccc2cc1/C=N/Nc1ccc([N+](=O)[O-])cc1
–	463 µM	31.8 µM	2010 µM	118 µM	–	–	O=c1[nH]c2ccccc2cc1/C=N/O
–	309 µM	8.47 µM	1470 µM	62.4 µM	–	–	Cc1ccc2[nH]c(=O)c(/C=N/Nc3ccccc3)cc2c1
–	15.6 µM	12.8 µM	73.8 µM	43.8 µM	–	–	O=C1O[C@H]([C@@H](O)CO)C(O)=C1O [ASCORBIC ACID]
–	381 µM	438 µM	–	1660 µM	Not Active	–	O=C(O)c1ccc(/N=C/c2cc3ccccc3[nH]c2=O)cc1
Not Active	329 µM	368 µM	3140 µM	–	–	–	O=c1[nH]c2ccccc2cc1/C=N/Cc1ccccc1
–	286 µM	8.24 µM	1350 µM	26.2 µM	–	–	Cc1ccc2[nH]c(=O)c(/C=N/c3ccccc3O)cc2c1
–	254 µM	37 µM	24700 µM	65.8 µM	–	–	Cc1cc(C(C)(C)C)c(O)c(C(C)(C)C)c1 [BUTYLATED HYDROXYTOLUENE]
–	–	8.25 µM	350 µM	109 µM	–	Not Active	Cc1ccc2[nH]c(=O)c(/C=N/Nc3ccc([N+](=O)[O-])cc3)cc2c1
Not Active	–	144 µM	749 µM	–	–	Not Active	Cc1ccc2[nH]c(=O)c(/C=N/Nc3ccc([N+](=O)[O-])cc3[N+](=O)[O-])cc2c1
–	–	142 µM	375 µM	190 µM	–	Not Active	O=c1[nH]c2ccccc2cc1/C=N/Nc1ccc([N+](=O)[O-])cc1[N+](=O)[O-]
–	147 µM	9.17 µM	5830 µM	3350 µM	–	–	Cc1ccc2[nH]c(=O)c(/C=N/NC(=O)CS(N)(=O)=O)cc2c1
–	184 µM	20.6 µM	365 µM	729 µM	–	–	N/N=C/c1cc2ccccc2[nH]c1=O
–	306 µM	11.8 µM	1000 µM	76.5 µM	–	–	O=c1[nH]c2ccccc2cc1/C=N/Nc1ccccc1
–	379 µM	43.3 µM	3560 µM	63.2 µM	–	–	CCCC/N=C/c1cc2cc(C)ccc2[nH]c1=O
–	246 µM	1810 µM	7680 µM	439 µM	–	–	CCCC/N=C/c1cc2ccccc2[nH]c1=O
Not Active	310 µM	607 µM	6920 µM	–	–	–	Cc1ccc2[nH]c(=O)c(/C=N/Cc3ccccc3)cc2c1
–	153 µM	11.3 µM	790 µM	641 µM	–	–	Cc1ccc2[nH]c(=O)c(/C=N/N)cc2c1
–	209 µM	882 µM	4690 µM	3580 µM	–	–	Cc1ccc2[nH]c(=O)c(/C=N/NC(=O)Cc3ccncc3)cc2c1
